# Compound activity from PubChem BioAssay.
# C-LANA FP: inhibitors of KSHV LANA C-terminal domain DNA binding. MBP-C-LANA/FAM-LBS DNA binding, fluorescence polarization. inhibition, % at 9 µM. 0.078% of 340,000 active;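 active = highest replicate inhibition at or above 60% at 9 µM, even if other replicates fall short; inactive = all replicates below 60% inhibition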;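 note: 0% = neutral control wells and 100% = 4 µM acridine orange control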
# CAL PDZ FP-1: inhibitors of human CAL PDZ peptide binding | purified CAL PDZ, TMR-peptide fluorescence polarization, 1 h | inhibition, % at 24.9 µM | 0.92% of 300,000 active;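 active = mean inhibition of at least 30% with at least half of replicates also reaching 30%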;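 note: 0% = DMSO neutral control and 100% = excess unlabeled competitor peptide PRC23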
# Keap1 Nrf2 FP: Keap1-Nrf2 (human) interaction inhibition; Q14145; Keap1 Kelch-Nrf2 peptide fluorescence polarization, 1536-well; inhibition, % at 9.4 µM; 0.15% of 340,000 active; AID 504523; in the data active = inhibition above about 12%;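 note: human Keap1 Kelch domain with fluorescein labeled Nrf2 9mer peptide probe; 0% = neutral control wells and 100% = peptide positive control; higher means more block of Keap1 binding to Nrf2 peptide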
# Target sequence (Q14145 whole entry, looked up, the tested form may be a part): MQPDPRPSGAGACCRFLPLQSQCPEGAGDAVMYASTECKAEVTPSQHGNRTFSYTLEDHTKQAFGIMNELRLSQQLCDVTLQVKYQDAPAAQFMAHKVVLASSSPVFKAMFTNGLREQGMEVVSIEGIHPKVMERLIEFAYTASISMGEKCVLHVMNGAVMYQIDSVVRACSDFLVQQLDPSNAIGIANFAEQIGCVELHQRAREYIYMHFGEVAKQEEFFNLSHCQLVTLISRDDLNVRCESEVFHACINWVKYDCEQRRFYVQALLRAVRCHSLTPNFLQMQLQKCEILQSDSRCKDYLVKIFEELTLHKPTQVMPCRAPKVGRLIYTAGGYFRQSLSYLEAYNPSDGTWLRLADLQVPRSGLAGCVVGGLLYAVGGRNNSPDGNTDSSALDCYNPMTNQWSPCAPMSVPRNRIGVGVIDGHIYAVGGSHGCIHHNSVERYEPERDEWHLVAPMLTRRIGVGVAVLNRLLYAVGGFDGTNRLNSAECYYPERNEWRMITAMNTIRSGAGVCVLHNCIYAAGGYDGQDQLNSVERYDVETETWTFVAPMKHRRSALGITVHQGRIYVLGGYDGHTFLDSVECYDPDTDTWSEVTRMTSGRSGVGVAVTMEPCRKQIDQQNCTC
# miR-122 sensor: miR-122 inhibition in Huh7 cells | Huh7 miR-122 Renilla luciferase sensor, 48 h; neutral wells = 0, positive control = 100 | activation (reporter increase), % at 12.5 µM | 0.3% of 340,000 active | AID 602342;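 active = mean replicate activation score at least 90 and every replicate individually at or above 90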;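 note: higher luciferase means less miR-122 activity so hits act as miR-122 inhibitors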
# CAL PDZ FP-2: human CAL PDZ-peptide interaction inhibition | Q9HD26 | purified CAL PDZ, TMR-peptide fluorescence polarization, 1 h | inhibition, % at 20 µM | 0.02% of 330,000 active | AID 504414;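 active = highest replicate inhibition of at least 40%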;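 note: plate controls were DMSO neutral control wells for no effect and unlabeled competitor peptide control wells for full effect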
#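 System: purified tagged CAL PDZ domain construct (CerCALP). Schedule: 1 h incubation at room temperature before polarization reading. Medium: 25 mM sodium phosphate pH 7.4, 150 mM NaCl, TCEP, IgG, Thesit. Read-out: percent inhibition from loss of millipolarization. Measured by: FP readout, S and P plane fluorescence. Probe or stimulus: fluorescent TMR peptide probe.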
# Starred values were filed as active, the others as inactive; · = no result shown; + = active, no number; [ ] = dose if it differs, or a comment. Rows were chosen to be rich in hits. Some 1.1% of all compounds tested hit in one or more screens of this group.
SMILES,C-LANA FP,CAL PDZ FP-1,Keap1 Nrf2 FP,miR-122 sensor,CAL PDZ FP-2
O=C(CSc1nnc(CNC(=O)c2c(F)cccc2Cl)o1)NC1CCCC1,2,74*,-5,-4,-1
NC(=O)c1cc[n+](CC2=C(C(=O)O)N3C(=O)[C@@H](NC(=O)C(c4ccccc4)S(=O)(=O)[O-])[C@H]3SC2)cc1 (some centres not stated),102*,-3,23*,-4,0
CCn1cc(CNc2nc3nonc3nc2N2CCCCC2)cn1,1,72*,-1,-4,-1
CCOc1ccc(C(=O)/C=C/c2ccc(OC)c(OC)c2)cc1,3,61*,-7,·,-2
Cc1noc(C)c1S(=O)(=O)N(C)C[C@@H]1Oc2ccc(NS(=O)(=O)c3ccccc3)cc2C(=O)N([C@@H](C)CO)C[C@@H]1C,·,·,·,-6[16.7 µM],·
C[C@@H]1CCCCO[C@H](CN(C)C(=O)Nc2ccc(F)cc2)[C@H](C)CN([C@H](C)CO)C(=O)c2cc(N(C)C)ccc2O1,·,·,·,-5[16.7 µM],·
CCCCNC(=O)c1ccccc1NS(=O)(=O)c1ccc2c(c1)OCCO2,0,-3,3,6,-1
N#CCC(=O)Nc1ccc(C(=O)OCC(=O)NC(=O)Nc2ccc3c(c2)OCCO3)cc1,1,62*,-3,3,-2
CCCn1cnc2c(SCCc3ccccc3)nc(N)nc21,-5,54*,-4,-7,·
C[C@@H]1CN([C@H](C)CO)C(=O)c2cc(NC(=O)Cc3cn(C)c4ccccc34)ccc2O[C@@H]1CN(C)S(=O)(=O)c1ccc(Cl)cc1,·,·,·,101*[16.7 µM],·
O=C1OC2(CCCCC2)OC(=O)C1=CNc1nc2ccccc2s1,0,52*,-1,4,30
CNC[C@H]1Oc2cc(C#Cc3cccnc3)ccc2S(=O)(=O)N([C@@H](C)CO)C[C@@H]1C,·,·,·,6[16.7 µM],·
O=C(CNC(=O)c1ccccc1F)N/N=C/c1ccc2c(c1)OCO2,2,-3,-2,0,-2
O=C(COC(=O)c1c2c(nc3ccccc13)CCN(Cc1ccccc1)C2)Nc1c(F)cccc1F,0,·,-10,175*,0
C[C@H]1CN([C@@H](C)CO)C(=O)c2cc(-c3ccncc3)cnc2O[C@@H]1CN(C)Cc1cccnc1,·,·,·,-3[16.7 µM],·
Cc1noc(C)c1CSc1nc2ccccc2c(=O)n1-c1ccccc1,0,-6,0,99*,-1
CC(=O)N1c2ccc(S(=O)(=O)N3CCCCC3)cc2CC1C(=O)NCc1ccccc1C (configuration not stated),0,39*,-11,-2,-1
C[C@@H]1CN([C@@H](C)CO)C(=O)c2cc(-c3cccc(F)c3)cnc2O[C@H]1CN(C)C,·,·,·,15[16.7 µM],·
CCn1nnnc1SCC(=O)c1cc(OC)ccc1OC,0,41*,-8,-10,0
CCOc1ccccc1CNC(=O)CN1C(=O)CSc2ccc(S(=O)(=O)N3CCOCC3)cc21,1,+,-4,-4,-1
Cc1sc2ccccc2[n+]1CC(=O)O,2,0,-3,1,-3
CCCNC(=O)C[C@H]1CC[C@H]2[C@H](COc3ccc(NC(=O)c4cccs4)cc3C(=O)N2C)O1,·,·,·,37[16.7 µM],·
O=C(C[C@H]1C[C@H]2c3cc(NC(=O)NC4CCCCC4)ccc3O[C@H]2[C@H](CO)O1)NCC1CC1,·,·,·,4[16.7 µM],·
CC(=O)Nc1sc2c(c1C(N)=O)CCC2,0,68*,-1,-14,·
C[C@@H]1CCCCO[C@@H](CN(C)S(=O)(=O)c2ccc(Cl)cc2)[C@@H](C)CN([C@@H](C)CO)C(=O)c2cc(NC(=O)Nc3ccc4c(c3)OCO4)ccc2O1,·,·,·,-2[16.7 µM],·
SMILES,C-LANA FP,CAL PDZ FP-1,Keap1 Nrf2 FP,miR-122 sensor,CAL PDZ FP-2
CCOc1cc(S(=O)(=O)Nc2cc(C)cc(C)c2)ccc1Cl,-2,·,-3,118*,0
C=CCC1Cc2c(Br)cccc2C(CC=C)N1 (configuration not stated),-2,·,-3,·,-2
O=C(c1ccc(NS(=O)(=O)c2cccc(F)c2)cc1)N1CCCC1,1,-5,6,8,-3
CCOc1ccc(NC(=O)CSc2nnnn2-c2ccc(C(N)=O)cc2)cc1,2,66*,-1,·,·
COc1cccc(CN2CC(C(=O)NCCc3ccccc3C(F)(F)F)CCC2=O)c1 (configuration not stated),0,57*,0,-1,-1
CN1C[C@@H]2[C@H](c3ccccc31)[C@H](CO)N2C(=O)Nc1ccccc1Cl,·,·,·,-11[16.7 µM],·
